Screens from PubChem.
Only some compounds are listed: those with a hit (about 3.2% of all), similar ones and a draw of the others.
Mcl1-Bid inh – Mcl-1/Bid interaction inhibition. inhibition, % at 21.7 µM. TR-FRET Mcl-1/Bid-Dy647 peptide binding, 1536-well. 220,000 compounds, 0.97% hits. Q07820;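 active means compounds that cut the binding signal by more than half at the single screening dose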;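 further: His-tagged Mcl-1 with europium anti-His antibody binding Bid BH3 peptide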
Target sequence (Q07820 whole entry, looked up): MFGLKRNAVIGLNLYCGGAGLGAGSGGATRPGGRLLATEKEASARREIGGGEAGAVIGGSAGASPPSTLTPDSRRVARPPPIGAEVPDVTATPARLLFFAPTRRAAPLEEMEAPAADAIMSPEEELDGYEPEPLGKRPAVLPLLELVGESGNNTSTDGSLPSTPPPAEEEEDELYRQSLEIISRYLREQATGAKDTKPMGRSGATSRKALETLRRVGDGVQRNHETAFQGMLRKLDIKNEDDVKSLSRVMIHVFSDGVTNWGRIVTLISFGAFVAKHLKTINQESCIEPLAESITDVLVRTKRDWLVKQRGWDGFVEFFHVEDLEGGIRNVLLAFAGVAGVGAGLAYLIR
Biofilm kill mix – mixtures killing C. albicans biofilm. 120,000 compounds, 0.02% hits. C. albicans biofilm persisters + clotrimazole, fluorescence viability; primary screen in compound mixtures of four per well. inhibition, % at 7.6 µM;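 active means inhibition above 30.3% in the primary screen of four-compound pools, then above 30% when the compound was retested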;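 further: compounds exposed to preformed 24 h biofilms for 48 h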
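System: C. albicans CAF4-2 wild-type biofilms; Medium: RPMI/MOPS medium, pH 7.0; Reagent: Clotrimazole, 50 µg/mL; Times: biofilm formation 24 h, compound exposure 48 h, 37 °C; Detection: 2-h Alamar Blue fluorescence, 535/590 nm excitation/emission; Evaluation: percent inhibition of biofilm viability.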
Hck-Nef inh – human Hck-Nef kinase inhibition; P08631; Recombinant Hck-YEEI plus Nef, Z-Lyte FRET kinase assay; AID 463187; inhibition, % at 20 µM; 220,000 compounds, 0.68% hits;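 active means Hck-Nef kinase inhibition above about 50%, limit read from the data; inactive means inhibition below that limit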
Bim-Mcl-1 – disrupts Bim peptide binding to human Mcl-1 | AID 1009 | inhibition, % at 10 µM | 190,000 compounds, 0.1% hits | Q07820 | Bead-based flow cytometry, Bim peptide-Mcl-1 binding; in the data active means inhibition above about 40%
14-3-3 Bad inh – disrupts binding of bovine 14-3-3 zeta to phospho-Bad peptide | TR-FRET 14-3-3zeta/Dy647-pBad peptide displacement, 1 h | inhibition, % at 21.7 µM | 220,000 compounds, 0.71% hits | AID 781;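 active means inhibition above about 70%, limit read from the data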
Mcl1 Noxa PPI – disrupts binding of human Mcl-1 to Noxa peptide. AID 1022. 220,000 compounds, 1.5% hits. TR-FRET Mcl-1/Noxa peptide binding, 2 h. Q07820. inhibition, % at 21.7 µM;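 active means compounds that cut the protein-peptide binding signal by more than 50% relative to plate controls in a single-dose test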;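 further: His-tagged Mcl-1 with rhodamine Noxa BH3 peptide and terbium anti-His antibody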
Hits are given with their value; n = inactive; x = no result shown.

SMILES	Mcl1-Bid inh	Biofilm kill mix	Hck-Nef inh	Bim-Mcl-1	14-3-3 Bad inh	Mcl1 Noxa PPI
O=C(N/N=C/c1cccc([N+](=O)[O-])c1)c1cccs1	n	n	n	71.0	n	n
O=C(Oc1ccc2ccc(=O)oc2c1)c1cccs1	n	n	56	n	n	n
COc1cc(/C=N/NC(=O)C2C3CCCCC32C)cc(Br)c1O (stereo not drawn)	n	n	n	n	n	51
CCCS(=O)(=O)N1CCN=C1SCc1cccnc1	n	n	n	n	n	n
CSc1nc(C)cc(OCC(=O)n2nc(C)cc2C)n1	99	x	n	n	n	n
CCOCCCNC(=S)N1CCC(C(=O)c2ccc3c(c2)OCCO3)CC1	n	n	n	n	n	72.2
CCN(CC)S(=O)(=O)c1cccc(-c2n[nH]c(=S)n2C)c1	n	n	n	n	n	n
CC(=O)c1cccc(NC(=O)Nc2cc3sccc3n2C)c1	n	x	n	n	n	70.9
COc1ccc(-n2c(-c3ccc(Br)cc3)c[n+]3c2CCc2ccccc2-3)cc1	n	n	n	n	n	n
COc1ccc(CN2CCC(N(CCc3ccccc3)Cc3ccccc3)CC2)c(OC)c1	n	n	n	n	n	n
CN1CCCC(OC(=O)/C(C#N)=C/c2ccccc2)C1 (stereo not drawn)	n	n	n	n	n	n
O=C1NNC(c2ccccc2)=N/C1=C\c1ccco1	n	n	n	x	n	65.0
CSc1nc(-c2ccccc2)nc(NC(=O)C(C)C)c1C(C)=O	n	n	n	n	n	n
S=C1NCN(C2CCCCC2)CN1CCc1ccccc1	n	n	n	x	n	n
O=S(=O)(NCCc1ccccn1)c1ccc(F)c(F)c1	n	x	n	n	n	n
O=C(CN1C(=O)/C(=C\c2ccc(F)cc2)Oc2ccccc21)N1CCN(c2ccccn2)CC1	n	n	n	n	n	n
N#Cc1c(-c2cccnc2)c2c([nH]c1=S)CCCC2	n	x	n	n	n	n
COC(=O)c1ccccc1NS(=O)(=O)c1ccc(O)c(C(=O)O)c1	n	x	n	n	n	n
N#CC(C(=O)Nc1ccc(Cl)cc1)=C1Nc2ccccc2N1	n	x	n	n	n	51
CC(CN1CCN(C)CC1)OC(=O)c1ccc(F)cc1 (stereo not drawn)	n	n	n	n	90.8	n
C=CCN1C(=O)C(C)S/C1=N\S(=O)(=O)c1ccc(Cl)cc1 (stereo not drawn)	n	n	n	n	n	n
Cc1ccc(S(=O)(=O)N2CCOCC2)cc1NC(=O)CN1CCN(c2ccc(O)cc2)CC1	n	n	n	n	n	51.9
Brc1ccc(C2Nc3cccc4cccc(c34)N2)o1	n	x	n	n	n	65
CCc1nnc(NC(=O)Cc2ccc(OCc3c(C)noc3C)cc2)s1	n	x	n	n	n	n
Clc1ccc(Cl)c2sc(N3CCCC3)nc12	n	x	n	n	n	n
SMILES	Mcl1-Bid inh	Biofilm kill mix	Hck-Nef inh	Bim-Mcl-1	14-3-3 Bad inh	Mcl1 Noxa PPI
CCCn1c(N/N=C(C)\C=C\c2ccccc2)nc2c1c(=O)[nH]c(=O)n2C	n	n	n	n	n	n
O=C1CN=CN=CN1c1ccc(Cl)cc1Cl	n	n	n	n	n	n
COc1cc(/C=N/NC(=O)CSc2n[nH]c(=O)[nH]c2=O)cc(OC)c1O	n	n	n	n	n	61
CCOC(=O)C1CCCCN1Cc1cc(OC)ccc1OC (stereo not drawn)	n	x	n	n	91	n
COC(=O)c1c(N)n(-c2cc(OC)cc(OC)c2)c2nc3ccccc3nc12	x	x	n	x	x	x
O=[N+]([O-])c1cc(S(=O)(=O)N2CCOCC2)ccc1N1CCCC1	n	n	n	n	n	n
CNc1ccc(/C=C/C(=O)c2cccc3ccccc23)cc1[N+](=O)[O-]	n	n	n	n	n	n
Cc1[nH]c(=S)c(C#N)c(-c2ccccc2)c1C(=O)Nc1ccccc1	n	n	n	x	n	n
C=CCc1ccccc1OCCOc1ccc([N+](=O)[O-])cc1/C=N/NC(N)=O	n	n	n	n	n	n
COc1ccc(/C=C/C(=O)c2ccc(OC)cc2OC)c(OC)c1	n	n	n	n	n	n
Oc1[nH]c(=S)sc1/C=C1\C(c2ccccc2)=Nc2ccccc21	n	n	n	n	n	81
COc1ccc(NC(=O)c2c([N+](=O)[O-])c(C(C)(C)C)nn2C)cc1	n	n	n	x	n	n
